Active and inactive are the calls of the source. The calls are words filed in the database; no cut-off is given here.
Experiments:
[1] = test system: Saccharomyces cerevisiae; test: Toxicity against Candida albicans MDR1-expressing Saccharomyces cerevisiae AD1-8u after 48 hrs by MTT assay
[2] = test system: Saccharomyces cerevisiae; test: Toxicity against Saccharomyces cerevisiae AD1-8u after 48 hrs by MTT assay
[3] = test system: Saccharomyces cerevisiae; test: Toxicity against CDR1-expressing Saccharomyces cerevisiae AD after 48 hrs by MTT assay
[4] = target: T1, Multidrug resistance protein CDR1 (Candida albicans, UniProt P43071); test: Inhibition of GFP-tagged Candida albicans CDR1 expressed in Saccharomyces cerevisiae assessed as inhibition of R6G efflux
How it was run: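 S. cerevisiae AD-CDR1 cells were grown 5 h, then de-energized 45 min in 5 mM deoxyglucose/5 mM dinitrophenol in glucose-free PBS. Compound (10–100 μM) was added 5 min before 10 μM R6G, and cells were loaded 40 min at 30°C. After washing, efflux was started with 2% glucose. Supernatant A527 was read at 40 min, with glucose-free controls. Means of three independent experiments.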

[5] = test system: Saccharomyces cerevisiae; test: Toxicity against PDR5-expressing Saccharomyces cerevisiae AD after 48 hrs by MTT assay
[6] = target: Multidrug resistance protein CDR1 (Candida albicans) (UniProt P43071); conditions: 100 uM
[7] = target: T1, Multidrug resistance protein CDR1; test: Displacement of [125I]IAAP from GFP-tagged Candida albicans CDR1 expressed in Saccharomyces cerevisiae
How it was run: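 Crude membranes (50 μg) from S. cerevisiae AD-CDR1 cells were preincubated with compound for 10 min at 37°C in 50 mM Tris-HCl pH 7.5. They were then given 3–6 nM [125I]IAAP for 5 min under subdued light and UV-crosslinked at 365 nm for 10 min at room temperature. Cdr1p was immunoprecipitated with anti-GFP, run on 7% Tris-acetate gel, and the band quantified by phosphorimager.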

[8] = target: Multidrug resistance protein CDR1 (Candida albicans) (UniProt P43071); conditions: 100 uM; remark: listed apart in the source
[9] = test system: Saccharomyces cerevisiae; test: Toxicity against CDR2-expressing Saccharomyces cerevisiae AD after 48 hrs by MTT assay
[10] = test system: Candida albicans; test: Effect on CDR1 expression in Candida albicans at 100 uM by Western blot analysis; format: functional, organism-based
[11] = test system: COc1cc(/C=C/C(=O)CC(=O)/C=C/c2ccc(O)c(OC)c2)ccc1O; conditions: Candida albicans
[12] = test system: Candida albicans; test: Antifungal activity against Candida albicans by checkerboard method in presence of itraconazole; format: functional
How it was run: (§1)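 Checkerboard (CLSI method) on S. cerevisiae AD1-8u cells overexpressing GFP-tagged C. albicans Cdr1p (AD-CDR1). […] FIC = MIC in combination/MIC alone.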

[13] = test system: Candida albicans; test: Antifungal activity against Candida albicans by checkerboard method in presence of R6G; format: functional
How it was run: as §1

[14] = test system: Candida albicans; test: Antifungal activity against Candida albicans by checkerboard method in presence of ketoconazole; format: functional
How it was run: as §1

[15] = test system: Candida albicans; test: Antifungal activity against Candida albicans by checkerboard method in presence of miconazole; format: functional
How it was run: as §1

Which results are given for COc1cc(/C=C/C(=O)CC(=O)/C=C/c2ccc(O)c(OC)c2)ccc1O [CURCUMIN]?
IC50 [1]: 455 µM; IC50 [2]: 422 µM; IC50 [3]: 493 µM; IC50 [4]: 40 µM; IC50 [5]: 498 µM; inhibition [6]: Active; IC50 [7]: 14.2 µM; inhibition [8]: inactive; IC50 [9]: 411 µM; Activity [10]: inactive

For “Multidrug resistance protein CDR1 (Candida albicans) (from UniProt P43071)”, which Km [11] is on record?
The Km was 5.87 µM.

How did the IC50 [4] turn out when O=C(/C=C/c1ccc(O)cc1)CC(=O)/C=C/c1ccc(O)cc1 [BISDEMETHOXYCURCUMIN] was run?
Its IC50 is 40 µM.

With CCC(C)n1ncn(-c2ccc(N3CCN(c4ccc(OCC5COC(Cn6cncn6)(c6ccc(Cl)cc6Cl)O5)cc4)CC3)cc2)c1=O (configuration not stated) [ITRACONAZOLE] as the molecule, how does the FIC [12] read?
The FIC was 0.005.

How did the FIC [13] turn out when CC/N=c1\cc2oc3cc(NCC)c(C)cc3c(-c3ccccc3C(=O)OCC)c-2cc1C.Cl [RHODAMINE 6G HYDROCHLORIDE] was run?
The FIC was 0.0013.

For COc1cc(/C=C/C(O)=C/C(=O)/C=C/c2ccc(O)cc2)ccc1O [DEMETHOXYCURCUMIN], which IC50 [4] is on record?
Its IC50 is 45 µM.

With CC(=O)N1CCN(c2ccc(OCC3COC(Cn4ccnc4)(c4ccc(Cl)cc4Cl)O3)cc2)CC1 (configuration not stated) [KETOCONAZOLE] as the molecule, how does the FIC [14] read?
Its FIC is 0.0054.

What about the FIC [15] of the same molecule?
The FIC was 0.005.

Source: ChEMBL document CHEMBL1649543 (Antimicrob Agents Chemother, 2009)
